Changes are numbered by the printed parent chain.
How the values were obtained:
Type in all cases: biochemical
[1] = target: T1, KDM4A N198A mutant (Homo sapiens, UniProt O75164, N198A); assay: MALDI demethylase assay, H3K9me3 substrate peptide, N198A mutant; conditions: for inhibition of demethylase activity: 100 μM compound, 50 μM 2KG, MALDI-MS; for IC50: MALDI demethylase assay, dose-dependent
T1 sequence (O75164 1-1064 N198A): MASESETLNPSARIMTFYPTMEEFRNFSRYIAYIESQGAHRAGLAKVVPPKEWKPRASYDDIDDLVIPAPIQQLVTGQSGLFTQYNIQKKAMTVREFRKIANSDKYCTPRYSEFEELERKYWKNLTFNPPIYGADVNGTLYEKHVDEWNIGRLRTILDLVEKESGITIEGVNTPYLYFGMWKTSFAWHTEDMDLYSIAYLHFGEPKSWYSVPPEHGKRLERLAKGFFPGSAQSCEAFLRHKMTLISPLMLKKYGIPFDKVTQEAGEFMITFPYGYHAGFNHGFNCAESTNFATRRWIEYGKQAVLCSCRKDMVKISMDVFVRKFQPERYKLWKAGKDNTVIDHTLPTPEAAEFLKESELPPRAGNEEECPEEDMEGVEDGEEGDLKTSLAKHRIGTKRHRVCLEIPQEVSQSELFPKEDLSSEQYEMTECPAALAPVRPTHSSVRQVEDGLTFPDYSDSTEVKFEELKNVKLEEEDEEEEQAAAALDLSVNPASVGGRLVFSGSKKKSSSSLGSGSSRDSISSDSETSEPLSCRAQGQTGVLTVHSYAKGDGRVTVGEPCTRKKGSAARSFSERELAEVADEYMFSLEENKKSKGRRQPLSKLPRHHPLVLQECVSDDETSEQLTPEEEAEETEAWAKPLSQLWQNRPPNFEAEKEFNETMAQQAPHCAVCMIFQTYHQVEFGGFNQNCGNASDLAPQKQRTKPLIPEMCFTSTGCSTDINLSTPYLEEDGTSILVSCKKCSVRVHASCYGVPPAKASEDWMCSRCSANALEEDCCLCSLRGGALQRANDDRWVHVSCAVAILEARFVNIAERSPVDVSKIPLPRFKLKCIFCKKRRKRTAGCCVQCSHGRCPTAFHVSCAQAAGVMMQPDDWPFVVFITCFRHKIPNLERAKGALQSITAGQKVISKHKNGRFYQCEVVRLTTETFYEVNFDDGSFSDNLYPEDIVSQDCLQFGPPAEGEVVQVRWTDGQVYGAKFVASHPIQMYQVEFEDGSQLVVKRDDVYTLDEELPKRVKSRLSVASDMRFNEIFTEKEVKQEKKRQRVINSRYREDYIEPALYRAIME

[2] = target: T1, KDM4A N198A mutant; assay: Demethylation of full-length H3Kc9me3 by western blot with H3K9me3 antibody; conditions: in presence of 2KG
Outline: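 Substrate is full-length histone H3 carrying a trimethyl-lysine analogue at K9 (H3KC9me3), installed chemically by the thialysine approach and verified by ESI-HRMS. The substrate is incubated with the KDM4A N198A mutant. Remaining K9 trimethylation is then detected by western blot with an anti-H3K9me3 antibody.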

[3] = target: T2, wild type KDM4A (Homo sapiens, UniProt O75164); assay: MALDI demethylase assay, H3K9me3 substrate peptide, wild type enzyme; conditions: 3 mM compound
T2 sequence (O75164 1-1064): T1 sequence (O75164 1-1064 N198A) with A198N

[4] = target: T3, KDM4A N198G mutant (Homo sapiens, UniProt O75164, N198G); assay: MALDI demethylase assay, H3K9me3 substrate peptide, N198G mutant
T3 sequence (O75164 1-1064 N198G): T1 sequence (O75164 1-1064 N198A) with A198G

Row | inhibition of demethylase activity [1] | IC50 ([1]; N198A mutant) | Hill slope ([1]; N198A mutant, dose-response of IC50 experiment) | inhibition of demethylation of full-length H3Kc9me3 [2] | inhibition of wild type KDM4A [3] | selectivity over the wild type enzyme ([1]; N198A mutant vs wild type KDM4A) | inhibition of demethylase activity ([4]; 100 μM compound, 50 μM 2KG, MALDI-MS) | IC50 ([4]; N198G mutant, MALDI demethylase assay) | Molecule
1 | significantly inhibited | 139 µM | −1.06 | significantly inhibited | About 50% | – | – | – | CCC(NC(=O)C(=O)O)C(=O)O (centres unmarked) [compound 3, ethyl-NOG]
2 | significantly inhibited | 80 µM | – | – | no more than 30% | more than 20 fold | – | – | propyl-NOG [compound 5]
3 | – | – | – | – | – | – | inhibited | 288 µM | CC(C)C[C@H](NC(=O)C(=O)O)C(=O)O [compound 7, leucine-NOG]
